Measurements taken from ChEMBL document CHEMBL1155242, “Radiolabeled 5-iodo-3'-O-(17beta-succinyl-5alpha-androstan-3-one)-2'-deoxyuridine and its 5'-monophosphate for imaging and therapy of androgen receptor-positive cancers: synthesis and biological evaluation” (J Med Chem, 2009).

Key:
[1] = target: T1, Sex hormone-binding globulin (Oryctolagus cuniculus, UniProt P15196); assay: Binding affinity to rabbit sex hormone binding globulin at 10 to 20 uCi/mL after 60 mins by size-exclusion HPLC analysis; type: ADME; settings: 1 h
T1 sequence (P15196 whole entry): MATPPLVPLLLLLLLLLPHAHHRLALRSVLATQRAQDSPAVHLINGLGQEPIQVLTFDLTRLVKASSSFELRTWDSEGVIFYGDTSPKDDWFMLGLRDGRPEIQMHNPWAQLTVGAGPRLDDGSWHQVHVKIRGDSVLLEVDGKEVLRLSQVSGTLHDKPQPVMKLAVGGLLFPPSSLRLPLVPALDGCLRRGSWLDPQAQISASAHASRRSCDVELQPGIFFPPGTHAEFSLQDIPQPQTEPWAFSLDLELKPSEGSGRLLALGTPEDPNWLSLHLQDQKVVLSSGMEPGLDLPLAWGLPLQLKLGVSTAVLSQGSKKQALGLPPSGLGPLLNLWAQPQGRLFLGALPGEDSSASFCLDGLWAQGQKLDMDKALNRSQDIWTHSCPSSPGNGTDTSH
Summary of the method: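 Radioligand incubated 60 min in rabbit serum; size-exclusion HPLC as for SHBG binding (phosphate/Na2SO4 pH 6.8, then CH3CN gradient) for SHBG-bound peak, with extracts run on C18 for intact compound.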

[2] = Stability in rabbit serum assessed as half life at 10 to 20 uCi/mL by size-exclusion HPLC analysis; type: ADME, cell-free, Oryctolagus cuniculus
Summary of the method: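 The compound was incubated with rabbit or human serum at ambient temperature, and aliquots were taken at 1, 5 and 24 h. Aliquots were run on size-exclusion HPLC (TSK3000; 0.1 M potassium phosphate/0.1 M Na2SO4, pH 6.8, then an acetonitrile gradient). Extracts were run on C18 reversed-phase HPLC (water/acetonitrile with 0.07% TFA). Half-lives came from a monoexponential fit.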

[3] = Stability in human OVCAR-3 cells expressing androgen receptor assessed as compound degradation at 0.1 uCi/mL up to 4 hrs by silica gel instant thin layer chromatography; type: ADME, cell-based; settings: read-out: Activity
[4] = Biodistribution in peritoneum of athymic NCr mouse xenografted with human OVCAR-3 cells at 1.12 uCi, ip after 1.5 hrs by gamma counting; type: ADME, organism-based; settings: in vivo
[5] = system: OVCAR-3; assay: Antitumor activity against human OVCAR-3 cells xenografted in athymic NCr mouse assessed as number of cancer cells in peritoneum at 180 uCi, ip administered 9 days after tumor implantation as six fractionated doses every 4 days measured after 2 weeks of last dose by gamma counting; type: functional
Summary of the method: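 OVCAR-3 ip xenografts in athymic mice; six fractionated ip doses every 4 days, total 180 μCi/mouse, with PBS or vehicle ip controls. Nonadherent tumor cells recovered by peritoneal lavage at necropsy, counted and pellet-weighed.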

[6] = Ratio of drug level in tumor to spleen in athymic NCr mouse xenografted with human OVCAR-3 cells at 180 uCi, ip administered 9 days after tumor implantation as six fractionated doses every 4 days measured after 72 hrs by gamma counting; type: ADME, organism-based; settings: in vivo
[7] = system: Mus musculus; assay: Toxicity in ip dosed athymic NCr mouse assessed as change in body weight measured after 21 days; type: organism-based; settings: in vivo, 504 h
[8] = target: T2, Sex hormone-binding globulin (Homo sapiens, UniProt P04278); assay: Binding affinity to human sex hormone binding globulin after 30 mins by size-exclusion HPLC analysis; type: ADME
T2 sequence (P04278 whole entry): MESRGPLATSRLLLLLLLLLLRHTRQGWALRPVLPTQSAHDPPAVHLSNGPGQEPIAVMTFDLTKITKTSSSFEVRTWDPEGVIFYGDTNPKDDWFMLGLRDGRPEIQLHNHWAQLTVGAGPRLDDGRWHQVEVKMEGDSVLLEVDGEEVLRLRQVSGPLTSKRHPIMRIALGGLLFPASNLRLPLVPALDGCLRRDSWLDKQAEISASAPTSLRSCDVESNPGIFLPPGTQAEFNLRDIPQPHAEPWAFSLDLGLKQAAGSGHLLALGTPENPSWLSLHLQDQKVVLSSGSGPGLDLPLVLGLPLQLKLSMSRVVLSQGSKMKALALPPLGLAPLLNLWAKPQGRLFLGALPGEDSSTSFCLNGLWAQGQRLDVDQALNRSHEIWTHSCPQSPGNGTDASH
Summary of the method: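 Purified human SHBG diluted in PBS pH 7.1 to a range of concentrations; radioligand in CH3CN (10 μL, ~5.4 μCi average) added, vortexed, 30 min at ambient temperature. Aliquots analysed by size-exclusion HPLC for SHBG-bound peak.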

[9] = system: OVCAR-3; assay: Cellular uptake in human OVCAR-3 cells expressing androgen receptor after 24 hrs; type: ADME, cell-based; settings: ovcar-3, 24 h
Summary of the method: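 NIH:OVCAR-3 cells in complete RPMI-1640 exposed to the radioligand for 24 h (concentration series) or at 1.75 μCi/mL for set times; medium then replaced and cells cultured further 24–48 h; whole-cell and DNA uptake in cpm/cell.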

[10] = system: LNCaP; assay: Cytotoxicity against human LNCAP cells expressing androgen receptor assessed as cell survival at 8 uCi/mL after 48 hrs; type: functional
Summary of the method: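 LNCaP human prostate cancer cells were grown for 48 h with the 125I-labelled compound in the medium, and cell survival was then determined. D37 was expressed as the extracellular concentration in μCi/mL.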

[11] = system: Mus musculus; assay: Toxicity in athymic NCr mouse xenografted with human OVCAR-3 cells assessed as hemoglobin level at 0.25 mCi, ip administered 31 days after tumor implantation as single bolus dose measured 55 days after implantation […] in presence of SHBG (RVb= 11.5 +/- 1.3 g/dL); type: organism-based; settings: in vivo
[12] = system: OVCAR-3; assay: Antitumor activity against human OVCAR-3 cells xenografted in athymic NCr mouse assessed as solid tumor weight in peritoneum at 0.25 mCi, ip administered 31 days after tumor implantation as single bolus dose measured 55 days after implantation by gamma counting in presence of SHBG (Rvb= 1.9 +/- 0.8 g); type: functional
[13] = system: Blood; assay: Biodistribution in blood of athymic NCr mouse xenografted with human OVCAR-3 cells assessed per gram of tissue at 0.25 mCi, ip administered 31 days after tumor implantation as single bolus dose measured 55 days after implantation by gamma counting in presence of SHBG; type: ADME, organism-based; settings: in vivo
Summary of the method: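 Mice given one ip bolus of 0.25 mCi co-injected with SHBG; blood, tumor cells, solid tumors and normal tissues taken at necropsy and counted; %ID/g decay-corrected.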

[14] = system: Lung; assay: Biodistribution in lung of athymic NCr mouse xenografted with human OVCAR-3 cells assessed per gram of tissue at an average 39.5 uCi/dose, ip administered 9 days after tumor implantation as six fractionated doses every 4 days measured after 2 weeks of last dose by gamma counting; type: ADME, organism-based; settings: in vivo, 336 h
Summary of the method: (§1)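 OVCAR-3-bearing and healthy athymic mice given fractionated ip doses on the six-dose every-4-days schedule; tissues, tumor and lavaged cells γ-counted at necropsy, %ID/g; DNA-bound 125I in cells measured as cpm/cell.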

[15] = Biodistribution in uterus of athymic NCr mouse xenografted with human OVCAR-3 cells assessed per gram of tissue at an average 39.5 uCi/dose, ip administered 9 days after tumor implantation as six fractionated doses every 4 days measured after 2 weeks of last dose by gamma counting; type: ADME, organism-based; settings: in vivo, 336 h; summary of the method: as §1
[16] = Biodistribution in small intestine of athymic NCr mouse xenografted with human OVCAR-3 cells assessed per gram of tissue at an average 39.5 uCi/dose, ip administered 9 days after tumor implantation as six fractionated doses every 4 days measured after 2 weeks of last dose by gamma counting; type: ADME, organism-based; settings: in vivo, 336 h; summary of the method: as §1

| SMILES | Activity [1] | t1/2 [2] | metabolised at 4 h, 0.1 uCi/mL [3] | Drug uptake [4] | Activity [5] | Ratio [6] | Activity [7] | Kd [8] | Bmax ([8]; human, 0.5 h) | Drug uptake [9] | Survival [10] | Activity [11] | Activity [12] | Drug uptake [13] | Drug uptake [14] | Drug uptake [15] | Drug uptake [16] |
| --- | --- | --- | --- | --- | --- | --- | --- | --- | --- | --- | --- | --- | --- | --- | --- | --- | --- |
| C[C@]12CCC(=O)C[C@@H]1CC[C@@H]1[C@@H]2CC[C@]2(C)[C@@H](OC(=O)CCC(=O)O[C@H]3C[C@H](n4cc([125I])c(=O)[nH]c4=O)O[C@@H]3CO)CC[C@@H]12 | Active | 5.7 h | 60% | 29% | 380000000 | 11.9 | Non-toxic | – | – | – | – | – | – | – | – | – | – |
| C[C@]12CCC(=O)C[C@@H]1CC[C@@H]1[C@@H]2CC[C@]2(C)[C@@H](OC(=O)CCC(=O)O[C@H]3C[C@H](n4cc([125I])c(=O)[nH]c4=O)O[C@@H]3COP(=O)(O)O)CC[C@@H]12 | – | – | – | – | – | – | – | 0.0172 µM | 4.5 nM | Dose-dependent effect | 90% | 12.2 g/dL | 1.2 g | 0.057 %ID | 0.008 %ID | 0.027 %ID | 0.011 %ID |
